Results taken from ChEMBL document CHEMBL1932986, “Synthesis and in vitro antimycobacterial activity of compounds derived from (R)- and (S)-2-amino-1-butanol - The crucial role of the configuration” (Eur J Med Chem, 2012).
pIC50: −log10 of the molar value. ≈ marks a conversion by molar mass, not a printed value. Calls of active or inactive are those of the source. The calls are words filed in the database; no cut-off is given here.

Tests used:
Micrococcus luteus [1] = test: Antibacterial activity against Sarcina lutea ATCC 9341 at 50 mg/ml after 24 hrs by agar diffusion test; type: functional; details: for zone of inhibition at 50000 µg/mL: ATCC 9341, 24 h, read-out: DIZ
In short: (§1)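 Agar diffusion: bacteria grown 24 h at 37 °C on nutrient agar. Wells in the agar are filled with […] of compound solution in DMSO at various concentrations. The diameter of the clear zone around the application point is measured. Bracketed values give the lowest concentration (mg/ml) that produces a zone >11 mm. A first screen is run at 50 mg/ml.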

Candida tropicalis = test: Antifungal activity against Candida tropicalis ATCC 20336 at 50 mg/ml after 72 hrs by agar diffusion test; type: functional; details: for zone of inhibition at 50000 µg/mL: ATCC 20336, 72 h, read-out: DIZ
In short: (§2)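 Agar diffusion: yeasts grown on yeast peptone dextrose agar and fungi on potato dextrose agar. Wells are filled with […] of compound solution in DMSO at various concentrations, and the clear-zone diameter is measured. Bracketed values give the lowest concentration (mg/ml) that produces a zone >11 mm. A first screen is run at 50 mg/ml.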

Saccharomyces cerevisiae = test: Antifungal activity against Saccharomyces cerevisiae ATCC 9763 at 50 mg/ml after 72 hrs by agar diffusion test; type: functional; details: for zone of inhibition at 50000 µg/mL: ATCC 9763, 72 h, read-out: DIZ; in short: as §2
[2] = test system: Mycobacterium tuberculosis; test: Antimycobacterial activity against Mycobacterium tuberculosis H37Rv after 45 days; type: functional
In short: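 Canetti proportion method. Compound in DMSO is added to Löwenstein–Jensen egg medium before coagulation (30 min, 85 °C), tested at three levels plus a lower one where needed. Tubes are inoculated with H37Rv at 10⁵ cells/ml and incubated 45 days at 37 °C. Colony counts versus drug-free control give percentage inhibition.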

Bacillus cereus = test: Antibacterial activity against Bacillus cereus ATCC 11778 at 50 mg/ml after 24 hrs by agar diffusion test; type: functional; details: for zone of inhibition at 50000 µg/mL: ATCC 11778, 24 h, read-out: DIZ
In short: (§3)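 Agar diffusion: wells in agar filled with […] DMSO solution of compound at various concentrations; diameter of clear zone around application point measured. Bacteria grown 24 h at 37 °C on nutrient agar. Compounds first screened at 50 mg/ml; those active then tested at lower concentrations. Bracketed value = lowest concentration (mg/ml) giving zone >11 mm, reported only if activity retained at ≤1.25 mg/ml.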

Acinetobacter johnsonii = test: Antibacterial activity against Acinetobacter johnsonii ATCC 17909 at 50 mg/ml after 24 hrs by agar diffusion test; type: functional; details: for zone of inhibition at 50000 µg/mL: ATCC 17909, 24 h, read-out: DIZ; in short: as §3
Micrococcus luteus [3] = test: Antibacterial activity against Micrococcus luteus ATCC 9631 at 50 mg/ml after 24 hrs by agar diffusion test; type: functional; details: for zone of inhibition at 50000 µg/mL: ATCC 9631, 24 h, read-out: DIZ; in short: as §3
HEK-293T = test: Cytotoxicity against human HEK293T cells after 72 hrs by MTT assay; type: cell-based
In short: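 293T cells in RPMI-1640 with 10% heat-inactivated FCS and 2 mM L-glutamine, 37 °C, 5% CO2. Cells seeded at 3.5 × 10⁵ cells/ml, grown 24 h, then exposed 72 h to DMSO-diluted compounds (final solvent ≤0.5%), ≥8 wells per concentration. MTT added 4 h, formazan dissolved in 5% HCOOH/2-propanol, absorbance read at 580 nm. IC50 obtained by sigmoidal nonlinear regression against untreated control.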

Bacillus mycoides = test: Antibacterial activity against Bacillus mycoides DSMZ 274 at 50 mg/ml after 24 hrs by agar diffusion test; type: functional; details: for zone of inhibition at 50000 µg/mL: DSMZ 274, 24 h, read-out: DIZ; in short: as §3
[4] = Solubility of the compound in deionized water; type: physicochemical
Bacillus = test: Antibacterial activity against Bacillus idosus B 241 at 50 mg/ml after 24 hrs by agar diffusion test; type: functional; details: for zone of inhibition at 50000 µg/mL: B 241, 24 h, read-out: DIZ; in short: as §3
Staphylococcus aureus = test: Antibacterial activity against Staphylococcus aureus NRRL B 313 at 50 mg/ml after 24 hrs by agar diffusion test; type: functional; details: for zone of inhibition at 50000 µg/mL: NRRL B 313, 24 h, read-out: DIZ; in short: as §1
Priestia megaterium = test: Antibacterial activity against Bacillus megaterium NRRL 1353895 at 50 mg/ml after 24 hrs by agar diffusion test; type: functional; details: for zone of inhibition at 50000 µg/mL: NRRL 1353895, 24 h, read-out: DIZ; in short: as §3
[5] = Selectivity index, ratio of IC50 for human HEK293T cells to MIC for Mycobacterium tuberculosis H37Rv; type: functional, HEK-293T
[6] = test system: Mycobacterium tuberculosis; test: Ratio of ethambutol dihydrochloride MIC to compound MIC for Mycobacterium tuberculosis H37Rv; type: functional
Penicillium chrysogenum = test: Antifungal activity against Penicillium chrysogenum CECT 2802 at 50 mg/ml after 72 hrs by agar diffusion test; type: functional; in short: as §2
Bacillus subtilis = test: Antibacterial activity against Bacillus subtilis ATCC 6633 at 50 mg/ml after 24 hrs by agar diffusion test; type: functional; details: for zone of inhibition at 50000 µg/mL: ATCC 6633, 24 h, read-out: DIZ; in short: as §3
Escherichia coli = test: Antibacterial activity against Escherichia coli ATCC 8739 at 50 mg/ml after 24 hrs by agar diffusion test; type: functional; in short: as §3

## CC[C@H](CO)NC(=O)c1ccccc1O
Micrococcus luteus [1]
  zone of inhibition at 50000 µg/mL: 13 mm
Candida tropicalis
  zone of inhibition at 50000 µg/mL: 13 mm
Saccharomyces cerevisiae
  zone of inhibition at 50000 µg/mL: 15 mm
[2]
  MIC: 0.96 µM (≈ 0.201 µg/mL)
Bacillus cereus
  zone of inhibition at 50000 µg/mL: 11 mm
Acinetobacter johnsonii
  zone of inhibition at 50000 µg/mL: 13 mm
Micrococcus luteus [3]
  zone of inhibition at 50000 µg/mL: 11 mm
HEK-293T
  pIC50: 3.59
Bacillus mycoides
  zone of inhibition at 50000 µg/mL: 12 mm
[4]
  solubility: 2000 µg/mL (≈ 9.56 mM)
Bacillus
  zone of inhibition at 50000 µg/mL: 11 mm
Staphylococcus aureus
  zone of inhibition at 50000 µg/mL: 11 mm
Priestia megaterium
  zone of inhibition at 50000 µg/mL: 13 mm
[5]
  Selectivity Index: 267.7
[6]
  Ratio: 5
Penicillium chrysogenum
  diameter of the inhibition zone (DIZ): inactive
Bacillus subtilis
  diameter of the inhibition zone (DIZ): inactive
Escherichia coli
  diameter of the inhibition zone (DIZ): inactive

## CC[C@H](CO)NP(=O)(c1ccccc1)c1ccccc1
Micrococcus luteus [1]
  zone of inhibition at 50000 µg/mL: 18 mm
Candida tropicalis
  zone of inhibition at 50000 µg/mL: 22 mm
Saccharomyces cerevisiae
  zone of inhibition at 50000 µg/mL: 16 mm
[2]
  MIC: 0.69 µM (≈ 0.2 µg/mL)
Bacillus cereus
  zone of inhibition at 50000 µg/mL: 15 mm
Acinetobacter johnsonii
  zone of inhibition at 50000 µg/mL: 17 mm
Micrococcus luteus [3]
  zone of inhibition at 50000 µg/mL: 15 mm
HEK-293T
  pIC50: 3.81
Bacillus mycoides
  zone of inhibition at 50000 µg/mL: 15 mm
[4]
  solubility: < 1000 µg/mL
Bacillus
  zone of inhibition at 50000 µg/mL: 15 mm
Staphylococcus aureus
  zone of inhibition at 50000 µg/mL: 18 mm
Priestia megaterium
  zone of inhibition at 50000 µg/mL: 16 mm
[5]
  Selectivity Index: 224.6
[6]
  Ratio: 5
Bacillus subtilis
  zone of inhibition at 50000 µg/mL: 18 mm
Escherichia coli
  diameter of the inhibition zone (DIZ): inactive

## CCNC(=O)N[C@H](CC)CO
Micrococcus luteus [1]
  diameter of the inhibition zone (DIZ): inactive
Candida tropicalis
  diameter of the inhibition zone (DIZ): inactive
Saccharomyces cerevisiae
  diameter of the inhibition zone (DIZ): inactive
[2]
  MIC: 1.25 µM (≈ 0.2 µg/mL)
Bacillus cereus
  diameter of the inhibition zone (DIZ): inactive
Acinetobacter johnsonii
  diameter of the inhibition zone (DIZ): inactive
Micrococcus luteus [3]
  diameter of the inhibition zone (DIZ): inactive
HEK-293T
  pIC50: 3.94
Bacillus mycoides
  diameter of the inhibition zone (DIZ): inactive
[4]
  solubility: 215000 µg/mL (≈ 1340 mM)
Bacillus
  diameter of the inhibition zone (DIZ): inactive
Staphylococcus aureus
  diameter of the inhibition zone (DIZ): inactive
Priestia megaterium
  diameter of the inhibition zone (DIZ): inactive
[5]
  Selectivity Index: 91.2
[6]
  Ratio: 5
Penicillium chrysogenum
  diameter of the inhibition zone (DIZ): inactive
Bacillus subtilis
  diameter of the inhibition zone (DIZ): inactive
Escherichia coli
  diameter of the inhibition zone (DIZ): inactive

## CC[C@H](CO)NC(=O)c1ccc(N(C)C)cc1
Micrococcus luteus [1]
  diameter of the inhibition zone (DIZ): inactive
Candida tropicalis
  diameter of the inhibition zone (DIZ): inactive
Saccharomyces cerevisiae
  diameter of the inhibition zone (DIZ): inactive
[2]
  MIC: 8.46 µM (≈ 2 µg/mL)
Bacillus cereus
  diameter of the inhibition zone (DIZ): inactive
Acinetobacter johnsonii
  diameter of the inhibition zone (DIZ): inactive
Micrococcus luteus [3]
  diameter of the inhibition zone (DIZ): inactive
HEK-293T
  pIC50: 3.76
Bacillus mycoides
  diameter of the inhibition zone (DIZ): inactive
[4]
  solubility: 1500 µg/mL (≈ 6.35 mM)
Bacillus
  diameter of the inhibition zone (DIZ): inactive
Staphylococcus aureus
  diameter of the inhibition zone (DIZ): inactive
Priestia megaterium
  diameter of the inhibition zone (DIZ): inactive
[5]
  Selectivity Index: 20.5
Penicillium chrysogenum
  diameter of the inhibition zone (DIZ): inactive
Bacillus subtilis
  diameter of the inhibition zone (DIZ): inactive
Escherichia coli
  diameter of the inhibition zone (DIZ): inactive

## CC[C@H](COC(C)=O)NC(c1ccccc1)(c1ccccc1)c1ccccc1
Micrococcus luteus [1]
  diameter of the inhibition zone (DIZ): inactive
Candida tropicalis
  diameter of the inhibition zone (DIZ): inactive
Saccharomyces cerevisiae
  diameter of the inhibition zone (DIZ): inactive
[2]
  MIC: 13.4 µM (≈ 5 µg/mL)
Bacillus cereus
  diameter of the inhibition zone (DIZ): inactive
Acinetobacter johnsonii
  diameter of the inhibition zone (DIZ): inactive
Micrococcus luteus [3]
  diameter of the inhibition zone (DIZ): inactive
HEK-293T
  pIC50: 3.94
Bacillus mycoides
  diameter of the inhibition zone (DIZ): inactive
[4]
  solubility: < 1000 µg/mL
Bacillus
  diameter of the inhibition zone (DIZ): inactive
Staphylococcus aureus
  diameter of the inhibition zone (DIZ): inactive
Priestia megaterium
  diameter of the inhibition zone (DIZ): inactive
[5]
  Selectivity Index: 8.5
Penicillium chrysogenum
  diameter of the inhibition zone (DIZ): inactive
Bacillus subtilis
  zone of inhibition at 50000 µg/mL: 13 mm
Escherichia coli
  diameter of the inhibition zone (DIZ): inactive
